This assay has as its target T1, Beta-galactoside-binding lectin (Gallus gallus, UniProt P07583).
T1 sequence (P07583 whole entry): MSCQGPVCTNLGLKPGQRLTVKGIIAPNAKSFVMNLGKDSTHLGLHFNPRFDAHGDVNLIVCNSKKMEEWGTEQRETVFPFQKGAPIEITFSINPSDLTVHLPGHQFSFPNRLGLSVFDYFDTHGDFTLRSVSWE
Put plainly: Inhibition of binding of biotinylated chicken galectin-1B to surface immobilized asialofetuin by solid phase assay. In short, it runs like this: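 Asialofetuin was adsorbed to microtiter wells at a constant coating amount, and its N-glycans served as ligand. Biotinylated lectin at a lectin-specific concentration was added with inhibitor. IC50 (mM) was normalized to lactose, and potency was expressed relative to free lactose. Assays were run in triplicate across up to five independent series.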

The values below come from BindingDB's records for doi:10.1016/j.bmcl.2011.11.010 (Ludwig-Maximilians-University Munich, 2011).

For `OC[C@H]1O[C@@H](O[C@H]2[C@H](O)[C@@H](O)[C@H](O)O[C@@H]2CO)[C@H](O)[C@@H](O)[C@H]1O` [Lactose, anhydrous], the IC50 was 4 mM.

The IC50 is the point on the concentration scale where inhibition reaches its midpoint. A lower IC50 goes with greater potency in that assay.
